pEC50: −log10 of the molar value.
Key:
Thoracic aorta [1] = test: Vasorelaxant activity in Wistar rat endothelium-intact thoracic aortic rings assessed relaxation of 30 mM KCl-induced contraction; type: functional
Summary of the method: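 Endothelium-intact thoracic aortic rings from female Wistar rats (180–220 g), equilibrated 75 min under 1.8–2.0 g tension, pH 7.4, isometric force transducer. After stable 30 mM KCl plateau (about 15 min), cumulative addition at 1, 10, 30, 50, 100 µM, or 0.1–100 µM for some compounds. EC50 = concentration giving 50% relaxation; mean ± SEM of 4–6 experiments.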

[2] = Inhibition of glucose-induced insulin secretion from Wistar rat pancreatic islets assessed as residual insulin release at 50 uM after 90 mins by radioimmunological assay; type: functional, Pancreatic islet
Summary of the method: (§1)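 Islets from adult fed Wistar rats, groups of 10 from the same batch. Preincubated 30 min at 37°C in bicarbonate salt medium with 2.8 mM glucose and 0.5% dialysed albumin, gassed O2/CO2 95:5. Then incubated 90 min at 37°C with 16.7 mM glucose plus compound. Insulin measured by radioimmunoassay against rat insulin standard. Residual secretion expressed as % of drug-free 16.7 mM glucose control.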

Thoracic aorta [3] = test: Vasorelaxant activity in Wistar rat thoracic aortic rings assessed relaxation of 80 mM KCl-induced contraction; type: functional
Summary of the method: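 Female Wistar rat (180–220 g) thoracic aortic rings equilibrated 75 min at 1.8–2.0 g tension, pH 7.4. Depolarized with 80 mM KCl, then compounds added cumulatively. EC50 = concentration giving 50% relaxation of the 80 mM KCl contraction. Mean ± SEM, n = 4–5.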

[4] = Inhibition of glucose-induced insulin secretion from Wistar rat pancreatic islets assessed as residual insulin release at 10 uM after 90 mins by radioimmunological assay; type: functional, Pancreatic islet; summary of the method: as §1
Thoracic aorta [5] = test: Vasorelaxant activity in Wistar rat thoracic aortic rings assessed relaxation of 30 mM KCl-induced contraction in presence of KATP channel blocker glibenclamide; type: functional
Summary of the method: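 Female Wistar rat thoracic aorta rings under 1.8–2.0 g resting tension, pH 7.4. Glibenclamide 10 μM present continuously in bath. Contraction by 30 mM KCl, then cumulative compound addition. EC50 = concentration relaxing the KCl contraction by 50%. Mean ± SEM, n = 3–5.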

Thoracic aorta [6] = test: Vasorelaxant activity in Wistar rat endothelium-denuded thoracic aortic rings assessed relaxation of 30 mM KCl-induced contraction; type: functional
[7] = Inhibition of glucose-induced insulin secretion from Wistar rat pancreatic islets assessed as residual insulin release at 1 uM after 90 mins by radioimmunological assay; type: functional, Pancreatic islet; summary of the method: as §1

Structure (SMILES): O=C(Nc1nc2ccccc2s1)Nc1ccc(C(F)(F)F)cc1Cl
- pEC50 (Thoracic aorta [1]): < 4.00

Structure (SMILES): O=C(Nc1nc2ccc(Br)cc2s1)Nc1ccc(C(F)(F)F)cc1Cl
- pEC50 (Thoracic aorta [1]): < 4.00

Structure (SMILES): CC(C)(C)NC(=O)Nc1nc2ccc(Br)cc2s1
- Activity [2]: 15.89%
- pEC50 (Thoracic aorta [3]): 4.57
- Residual insulin secretion (% of glucose control) [4]: 77.97%
- pEC50 (Thoracic aorta [5]): 4.63
- pEC50 (Thoracic aorta [1]): 4.89
- pEC50 (Thoracic aorta [6]): 4.92

Structure (SMILES): Cc1ccc2nc(NC(=O)NC(C)C)sc2c1
- pEC50 (Thoracic aorta [1]): 4.73

Structure (SMILES): CC(C)(C)NC(=O)Nc1nc2c(s1)CCCC2
- pEC50 (Thoracic aorta [1]): 4.12

Structure (SMILES): O=C(Nc1ccc(Cl)cc1)Nc1nc2c(s1)CCCC2
- pEC50 (Thoracic aorta [1]): < 4.00

Structure (SMILES): CCc1ccc2nc(NC(=O)NCc3ccccc3)sc2c1
- pEC50 (Thoracic aorta [1]): < 4.00

Structure (SMILES): O=C(NCc1ccccc1)Nc1nc2ccc(Br)cc2s1
- Activity [2]: 17.85%
- Residual insulin secretion (% of glucose control) [4]: 82.97%
- pEC50 (Thoracic aorta [1]): 4.19

Structure (SMILES): CC(C)NC(=O)Nc1nc2ccc([N+](=O)[O-])cc2s1
- Activity [2]: 8.52%
- pEC50 (Thoracic aorta [3]): 4.44
- Residual insulin secretion (% of glucose control) [4]: 62.03%
- pEC50 (Thoracic aorta [1]): 4.80
- pEC50 (Thoracic aorta [6]): 4.75

Structure (SMILES): CC(C)(C)NC(=O)Nc1nc2ccc([N+](=O)[O-])cc2s1
- Activity [2]: 11.77%
- pEC50 (Thoracic aorta [3]): 4.51
- Residual insulin secretion (% of glucose control) [4]: 30.98%
- pEC50 (Thoracic aorta [5]): 4.71
- pEC50 (Thoracic aorta [1]): 4.97
- Residual insulin release (% of control) [7]: 83.52%
- pEC50 (Thoracic aorta [6]): 4.83

Structure (SMILES): N#Cc1ccc(NC(=S)Nc2nc3c(s2)CCCC3)cc1
- pEC50 (Thoracic aorta [1]): < 4.00

Structure (SMILES): CCCCCNC(=O)Nc1nc2ccc([N+](=O)[O-])cc2s1
- pEC50 (Thoracic aorta [3]): 4.85
- pEC50 (Thoracic aorta [5]): 4.71
- pEC50 (Thoracic aorta [1]): 5.68
- pEC50 (Thoracic aorta [6]): 5.32

Structure (SMILES): CCc1ccc2nc(NC(=S)NCc3ccccc3)sc2c1
- pEC50 (Thoracic aorta [1]): < 4.00

Structure (SMILES): Cc1ccc2nc(NC(=S)NCc3ccccc3)sc2c1
- pEC50 (Thoracic aorta [1]): < 4.00

Structure (SMILES): CCc1ccc2nc(NC(=O)Nc3ccc(C(F)(F)F)cc3Cl)sc2c1
- pEC50 (Thoracic aorta [1]): < 4.00

Structure (SMILES): CCc1ccc2nc(NC(=O)NC(C)C)sc2c1
- pEC50 (Thoracic aorta [1]): 4.61

Structure (SMILES): Cc1ccc2nc(NC(=S)NC3CCCCC3)sc2c1
- pEC50 (Thoracic aorta [1]): 4.28

Structure (SMILES): CC(C)NC(=O)Nc1nc2c(s1)CCCC2
- pEC50 (Thoracic aorta [1]): 4.32

Structure (SMILES): O=C(Nc1nc2ccc([N+](=O)[O-])cc2s1)Nc1ccc(C(F)(F)F)cc1Cl
- pEC50 (Thoracic aorta [1]): 4.27

Structure (SMILES): CC(C)NC(=O)Nc1nc2ccc(Br)cc2s1
- pEC50 (Thoracic aorta [1]): 4.64

Structure (SMILES): CC(C)NC(=S)Nc1nc2c(s1)CCCC2
- pEC50 (Thoracic aorta [1]): < 4.00

Structure (SMILES): O=[N+]([O-])c1cccc(NC(=S)Nc2nc3c(s2)CCCC3)c1
- pEC50 (Thoracic aorta [1]): < 4.00

Structure (SMILES): N#Cc1ccc(NC(=O)Nc2nc3ccc(Br)cc3s2)cc1
- Activity [2]: 10.68%
- Residual insulin secretion (% of glucose control) [4]: 11.03%
- pEC50 (Thoracic aorta [1]): < 4.00
- Residual insulin release (% of control) [7]: 60.5%

Structure (SMILES): CCCCCNC(=O)Nc1nc2ccc(C#N)cc2s1
- pEC50 (Thoracic aorta [1]): 4.83

Structure (SMILES): CC(C)(C)NC(=O)Nc1nc2ccc(C#N)cc2s1
- pEC50 (Thoracic aorta [3]): 4.82
- pEC50 (Thoracic aorta [5]): 4.81
- pEC50 (Thoracic aorta [1]): 5.56
- pEC50 (Thoracic aorta [6]): 5.33

Structure (SMILES): CCc1ccc2nc(NC(=S)Nc3cccc([N+](=O)[O-])c3)sc2c1
- pEC50 (Thoracic aorta [1]): < 4.00

Structure (SMILES): CCc1ccc2nc(NC(=O)NC(C)(C)C)sc2c1
- pEC50 (Thoracic aorta [1]): 4.60

Structure (SMILES): N#Cc1ccc(NC(=O)Nc2nc3c(s2)CCCC3)cc1
- pEC50 (Thoracic aorta [1]): < 4.00

Structure (SMILES): CC(C)NC(=O)Nc1nc2ccccc2s1
- pEC50 (Thoracic aorta [1]): 4.45

Structure (SMILES): O=C(Nc1ccc(Cl)c(C(F)(F)F)c1)Nc1nc2c(s1)CCCC2
- pEC50 (Thoracic aorta [1]): < 4.00

Structure (SMILES): CC1=Nc2ccc(Cl)cc2S(=O)(=O)N1 [DIAZOXIDE]
- Activity [2]: 26.7%
- pEC50 (Thoracic aorta [3]): < 4.00
- Residual insulin secretion (% of glucose control) [4]: 73.9%
- pEC50 (Thoracic aorta [5]): < 4.00
- pEC50 (Thoracic aorta [1]): 4.63
- Residual insulin release (% of control) [7]: 87.5%
- pEC50 (Thoracic aorta [6]): 4.64

Structure (SMILES): CC(N/C(=N\C#N)Nc1ccncc1)C(C)(C)C (stereo not drawn) [PINACIDIL ANHYDROUS]
- Activity [2]: 88.8%
- pEC50 (Thoracic aorta [3]): 4.04
- pEC50 (Thoracic aorta [5]): 5.10
- pEC50 (Thoracic aorta [1]): 6.41
- Residual insulin release (% of control) [7]: 97.7%
